# According to ChEMBL document CHEMBL1121495, “Anticandidal activity of pyrimidine-peptide conjugates” (J Med Chem, 1980):
# Tested on: Candida albicans
# Assay: Compound was evaluated for inhibition of transport of trimethionine in Candida albicans WD 18-4
# Format: functional
# Design: concentration or dose not given beside the values
# Outline: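 Initial uptake rate of radiolabeled (Met)3 into C. albicans WD 18-4 cells grown 6-8 h at 37 °C with aeration. Washed cells (1.4 mg dry wt/mL) preincubated 10 min at 37 °C, mixed with reaction mix of 2% glucose, citrate-phosphate buffer pH 3.5 (0.012 M) and (Met)3 6.06 x 10^-5 M. Samples filtered at intervals, washed, scintillation counted. Competitor included at 10-fold molar excess over (Met)3.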
row,SMILES,Inhibition [%]
1,COC(=O)[C@H](CCSC)NC(=O)[C@H](CCSC)NC(=O)c1cc(O)nc(O)n1,0
2,O=C(O)CNC(=O)CNC(=O)c1cc(O)nc(O)n1,0
3,CC(C)C[C@H](NC(=O)c1nc(O)nc(O)c1F)C(=O)O,0
4,CC(C)CC(NC(=O)C(CC(C)C)NC(=O)c1cc(O)nc(O)n1)C(=O)O (stereo not given),67
5,CC(C)C[C@H](NC(=O)[C@H](CC(C)C)NC(=O)c1nc(O)nc(O)c1F)C(=O)O,40
